Tests used:
[1] = Spectroscopic properties and 1O2 quantum yield in MeCN; assay type: physicochemical; settings: for Φ Δ (1O2 quantum yield): irradiation at 450 nm, [Ru(bpy)3]Cl2 as reference
RPE-1 cells = assay: Dark cytotoxicity, resazurin assay, non-cancerous RPE-1; assay type: cell-based; settings: read-out: Cytotoxicity IC50 Dark, RPE-1, normoxia (20%)
A549 cells [2] = assay: Cellular uptake by ICP-MS; assay type: cell-based, Human; settings: A549, 5 μM, 4 h
Summary of the method: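 Test Os(II) complexes were added at 5 μM to A549 cells for 4 h under normoxic or hypoxic conditions. Uptake was quantified by ICP-MS from the cellular Ru/Os concentration. Experiments were done in triplicate.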

A549 cells [3] = assay: Cellular uptake inhibition by acetazolamide pre-incubation, ICP-MS; assay type: cell-based, Human; settings: A549, complex 5 μM 4 h, acetazolamide 50 μM 2 h pre-incubation
[4] = Octanol/PBS partition coefficient; assay type: physicochemical; settings: room temperature, PF6- salts
Summary of the method: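 Partitioning measured between octanol and PBS; PBS replaced water to limit pH effects on log P. Complexes were tested as PF6− salts, whereas the biological assays used chloride salts.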

Solubility in water = assay type: physicochemical
A549 cells [5] = assay: Cellular fraction; assay type: cell-based, Human; settings: A549, 24 h co-incubation, nuclei/cytoplasm isolated, ICP-MS
Summary of the method: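 Test complexes were incubated with A549 cells for 24 h. Nuclei and cytoplasm were then isolated, and each fraction was analysed by ICP-MS for Ru or Os content to give the distribution between compartments. Experiments were done in triplicate.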

**Q.** What does the source list for `[Cl][Ru][Cl].c1ccc(-c2ccccn2)nc1.c1ccc(-c2ccccn2)nc1.c1ccc(-c2ccccn2)nc1` [Ru(bpy)3, [Ru(bpy)3]Cl2, reference compound]?
**A.** Φ em (luminescence quantum yield) [1]: 8%; λ em (emission maximum) [1]: 608 nm; τ (fluorescence lifetime) [1]: 159 ns; Φ Δ (1O2 quantum yield) [1]: 77%

**Q.** For “[Os(Bphen)2(bpy-(NH2)2)]2+(2PF6-) [complex 9]”, which IC50 (RPE-1 cells) is on record?
**A.** > 30 µM

**Q.** What about the “cellular uptake under hypoxic compared to normoxic conditions” value (A549 cells [2]) of the same molecule?
**A.** notably reduced cellular uptake under hypoxic conditions

**Q.** What about the “impact of acetazolamide pre-incubation on cellular uptake” value (“impact of acetazolamide pre-incubation” below) (A549 cells [3]) of the same molecule?
**A.** negligible

**Q.** For “[Os(Bphen)2(bpy-(NHCH2CH2NH2)2-L2)]2+(2PF6-).(L= N4-Succinoylsulfanilamide) [complex 12]”, which “Φ em (luminescence quantum yield)” value [1] is on record?
**A.** 0%

**Q.** And the “log P (octanol/PBS partition coefficient)” value [4]?
**A.** greater than 1

**Q.** And the solubility in water (Solubility in water)?
**A.** good solubility in water

**Q.** What about the IC50 (RPE-1 cells) of the same molecule?
**A.** > 100 µM

**Q.** What about the “cellular uptake under hypoxic compared to normoxic conditions” value (A549 cells [2]) of the same molecule?
**A.** 1.3 times

**Q.** And the “fraction localized within the cytoplasm” value (A549 cells [5])?
**A.** over 80%

**Q.** What about the “impact of acetazolamide pre-incubation” value (A549 cells [3]) of the same molecule?
**A.** notably reduced

**Q.** With “[Os(Bphen)2(bpy-(NHCH2CH2NH2)2-L)]2+(2PF6-).(L= N4-Succinoylsulfanilamide) [complex 11]” as the molecule, how does the “Φ em (luminescence quantum yield)” value [1] read?
**A.** 0%

**Q.** And the “log P (octanol/PBS partition coefficient)” value [4]?
**A.** greater than 1

**Q.** And the solubility in water (Solubility in water)?
**A.** good solubility in water

**Q.** And the IC50 (RPE-1 cells)?
**A.** > 100 µM

**Q.** What about the “impact of acetazolamide pre-incubation” value (A549 cells [3]) of the same molecule?
**A.** notably reduced

**Q.** What does the source list for “[Ru(Bphen)2(bpy-(NH 2)2)]2+(2PF6-) [complex 3]”?
**A.** IC50 (RPE-1 cells): > 100 µM; impact of acetazolamide pre-incubation on cellular uptake (A549 cells [3]): negligible

**Q.** With “[Ru(Bphen)2(bpy-(NH CH 2CH2NH2)2-L2)]2+(2 P F 6-).(L= N4-Succinoylsulfanilamide) [complex 6]” as the molecule, how does the “Φ em (luminescence quantum yield)” value [1] read?
**A.** 2%

**Q.** What about the “λ em (emission maximum)” value [1] of the same molecule?
**A.** 675 nm

**Q.** What about the “τ (fluorescence lifetime)” value [1] of the same molecule?
**A.** 117 ns

**Q.** And the “Φ Δ (1O2 quantum yield)” value [1]?
**A.** 77%

**Q.** And the “log P (octanol/PBS partition coefficient)” value [4]?
**A.** greater than 1

**Q.** And the solubility in water (Solubility in water)?
**A.** good solubility in water

**Q.** What about the IC50 (RPE-1 cells) of the same molecule?
**A.** > 100 µM

**Q.** And the “fraction localized within the cytoplasm” value (A549 cells [5])?
**A.** over 80%

**Q.** What about the “impact of acetazolamide pre-incubation” value (A549 cells [3]) of the same molecule?
**A.** notably reduced

**Q.** Which “Φ em (luminescence quantum yield)” value [1] does the source give for “[Ru(Bphen)2(bpy-(NH CH 2CH2NH2)2-L)]2+(2PF6-).(L= N4-Succinoylsulfanilamide) [complex 5]” here?
**A.** 2%

**Q.** And the “λ em (emission maximum)” value [1]?
**A.** 674 nm

**Q.** And the “τ (fluorescence lifetime)” value [1]?
**A.** 122 ns

**Q.** And the “Φ Δ (1O2 quantum yield)” value [1]?
**A.** 77%

**Q.** And the solubility in water (Solubility in water)?
**A.** good solubility in water

**Q.** What about the IC50 (RPE-1 cells) of the same molecule?
**A.** > 100 µM

**Q.** And the “impact of acetazolamide pre-incubation” value (A549 cells [3])?
**A.** notably reduced

Source: PMC10619633 (Chemical Science, 2023)
